Screens as filed in PubChem.
Shown are actives, neighbours in structure and some others; about 3.1% of the full set was active somewhere.
core dimer inh = blocks dimerization of HCV core protein; TR-FRET GST/Flag-core106 dimerization, 1536-well; inhibition, % at 5 µM; 300,000 compounds, 0.33% hits; AID 1899;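 active = inhibition above the mean of all tested compounds plus 3 SD, set per screening campaign, cut at about 45% in these data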
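System – GST-tagged and Flag-tagged HCV core protein residues 1-106 · Repeats – one well for each compound · Technique – TR-FRET 671 and 617 nm emission · Doses – one concentration, 5 µM, in 0.5% DMSO · Times – 4 h, 22.5 °C incubation · Also added – Eu donor and XL665 acceptor anti-tag antibodies · Measure – percent inhibition of core106 dimerization signal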
PP1 inh = PP1-alpha (human) inhibition in PP5 counter-screen. P62136. purified PP1alpha, OMFP fluorescence. inhibition, % at 6.7 µM. 320,000 compounds, 0.9% hits;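 active = inhibition above the mean inhibition of all tested compounds plus 3 SD, computed separately for each screening campaign, cut at about 15% in these data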
Target sequence (P62136 whole entry, looked up): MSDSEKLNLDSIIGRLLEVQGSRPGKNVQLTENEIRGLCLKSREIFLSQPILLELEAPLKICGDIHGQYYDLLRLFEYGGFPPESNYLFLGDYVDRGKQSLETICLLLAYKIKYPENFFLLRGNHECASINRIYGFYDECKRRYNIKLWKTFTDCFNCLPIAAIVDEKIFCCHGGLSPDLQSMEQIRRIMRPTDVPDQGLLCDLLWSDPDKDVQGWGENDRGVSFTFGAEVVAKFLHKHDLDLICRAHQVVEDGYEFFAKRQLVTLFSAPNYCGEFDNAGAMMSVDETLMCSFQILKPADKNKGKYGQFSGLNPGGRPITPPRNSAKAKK
PP5 inh = inhibitors of human protein phosphatase 5 (PP5); P53041; purified PP5c, OMFP substrate fluorescence; inhibition, % at 6.7 µM; 320,000 compounds, 0.18% hits;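 active = inhibition above the campaign's mean inhibition across all tested compounds plus 3 SD, cut at about 9.5% in these data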
CTSL1 counter = cathepsin L1 inhibition, PFM18AAP counter-screen | recombinant F. hepatica cathepsin L1, Z-Leu-Arg-MCA fluorescence | inhibition, % at 5.96 µM | 300,000 compounds, 0.49% hits | AID 1906;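 active = inhibition above the mean of all tested compounds plus 3 SD, set per screening campaign, cut at about 17% in these data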
NadD inh = NadD (S. aureus) enzyme inhibition. 360,000 compounds, 0.78% hits. purified NadD enzyme, colorimetric absorbance read-out. inhibition, % at 20 µM; in the data active = inhibition above about 26%
Myeloid diff MLP = myeloid differentiation induction | ER-HoxA9 myeloid progenitors, lysozyme-GFP differentiation, flow cytometry | calls only at 10 µM | 360,000 compounds, 1% hits;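 active = normalized GFP-positive differentiation at or above the plate's own cutoff, the solvent-only control mean plus 3 SD; inconclusive = no clear call, values can overlap the other calls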;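 note: cells exposed to compound for four days before flow analysis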
NadD conf = NadD (S. aureus) inhibition, single concentration confirmation; shares compounds with NadD inh; purified S. aureus NadD, colorimetric enzyme assay; inhibition, % at 20 µM; 2,000 compounds, 13% hits; AID 624309; in the data active = inhibition mostly above about 42%, no sharp cut-off; inactive = mostly below about 42%
Large screens that a line does not name were inactive (follow-up assays come after a bar, where shown).

Cc1sc2ncnc(N3CCC(C(=O)Nc4ccc(Cl)c(Cl)c4)CC3)c2c1C	NadD inh 42 (no result: core dimer inh, CTSL1 counter) | NadD conf inactive
COc1ccc(-c2n[nH]c(=S)n2-c2ccc(C)cc2C)cc1	none
O=C1C=C(N2CCN(c3ccccn3)CC2)C(=O)c2c(O)ccc(O)c21	none (no result: core dimer inh, PP1 inh, PP5 inh, CTSL1 counter)
CS(=O)(=O)NN1C(=O)c2ccccc2NC1c1ccccc1O (stereo not drawn)	none
Cc1ccccc1NC(=O)NCCCCc1ccccc1	none
O=C(N/N=C/C=C\c1ccccc1[N+](=O)[O-])c1cc(-c2ccc3ccccc3c2)n[nH]1	NadD inh 43 (no result: core dimer inh, PP1 inh, PP5 inh, CTSL1 counter) | NadD conf 27
CC1(C)Cc2c(c(N3CCOCC3)nc3sc4c(NN)ncnc4c23)CS1	NadD inh 34 | NadD conf inactive
O=C(N[C@@H]1C/C=C\C[C@@H](CC(=O)N(CCO)Cc2ccccc2)C(=O)N[C@@H](c2ccccc2)COC1=O)OCC1c2ccccc2-c2ccccc21	none (no result: core dimer inh, PP1 inh, PP5 inh, CTSL1 counter)
COc1ccc(-c2nn(-c3ccccc3)cc2C(=O)NC(=S)NNC(=O)c2ccncc2)cc1	NadD inh 58.4 | NadD conf inactive
O=C(O)c1ccccc1-c1ccc(C=c2sc3nc4cc(Br)cnc4n3c2=O)o1	NadD inh 59.1 (no result: core dimer inh, PP1 inh, PP5 inh, CTSL1 counter) | NadD conf inactive
CCn1c2ccccc2c2cc(/C=N/n3c(-c4cc(C)[nH]n4)n[nH]c3=S)ccc21	NadD inh 62 | NadD conf 63
CCNC(=O)C1CCCN(C(=O)c2ccc(N(C)C)cc2)CC1 (stereo not drawn)	none (no result: core dimer inh, PP1 inh, PP5 inh, CTSL1 counter)
CCc1noc(C)c1C(=O)OCC(=O)c1ccc(NC(C)=O)cc1F	none (no result: core dimer inh, PP1 inh, PP5 inh, CTSL1 counter)
CSc1ccc(C=NNc2ccc(S(=O)(=O)Nc3ccccc3C(=O)O)cc2[N+](=O)[O-])cc1	NadD inh 41, Myeloid diff MLP active (no result: core dimer inh, PP1 inh, PP5 inh, CTSL1 counter) | NadD conf inactive
O=C(CNS(=O)(=O)c1ccc(Br)s1)N1CCCC1	none
O=[N+]([O-])c1ccc(C=NNC(=S)NN=Cc2ccc([N+](=O)[O-])cc2)cc1	NadD inh 35 (no result: core dimer inh, PP1 inh, PP5 inh, CTSL1 counter) | NadD conf inactive
CCCCCCCCCC(=O)NNC(=O)c1c(O)c2ccccc2n(CCC)c1=O	NadD inh 38 | NadD conf inactive
N#CCC(=O)N/N=C/c1c2ccccc2cc2ccccc12	none (no result: core dimer inh, PP1 inh, PP5 inh, CTSL1 counter)
Cc1cc(/C=N/NC(=O)c2cc3ccccc3o2)c(C)n1C	NadD inh 35 | NadD conf inactive
O=C1Nc2ccccc2C1=Nc1ccc(S(=O)(=O)Nc2nccs2)cc1	NadD inh 54 | NadD conf 74
CCCCCC(=O)N1C[C@H](O)[C@@H](n2cc(-c3ccc(F)cc3)nn2)C[C@@H]1c1ccc(C)cc1	none (no result: core dimer inh, PP1 inh, PP5 inh, CTSL1 counter)
Cc1cc(C(=O)N/N=C/c2ccc(-c3ccc([N+](=O)[O-])cc3Cl)o2)n[nH]1	NadD inh 40 | NadD conf inactive
CCCOc1ccc(C(=O)NNC(=S)NC(=O)c2cc(-c3ccccc3)nc3ccccc23)cc1	NadD inh 62 | NadD conf inactive
O=C(OCc1ccccc1)N1CCC2CC1c1c(Cl)cccc12 (stereo not drawn)	none (no result: core dimer inh, PP1 inh, PP5 inh, CTSL1 counter)
CCOC(=O)[C@@H]1[C@H]2COc3ccc(Br)cc3[C@H]2N2C(=O)N(c3ccc(Cl)cc3)C(=O)[C@]12C	none (no result: core dimer inh, PP1 inh, PP5 inh, CTSL1 counter)
Cc1cccc(NS(=O)(=O)c2ccc3c(c2)Cc2cc(S(=O)(=O)Nc4cccc(C)c4C)ccc2-3)c1C	NadD inh 36.1 | NadD conf inactive
Nc1ccc(S(=O)(=O)Nc2nccc(/C=C/c3ccc(Cl)cc3)n2)cc1	none
Cc1cc(C(=O)N/N=C/c2cc(Br)ccc2OC(=O)c2ccccc2Cl)n[nH]1	NadD inh 35, Myeloid diff MLP inconclusive | NadD conf inactive
Cc1cccc2sc(NNC(=O)c3cc(=O)c4ccccc4o3)nc12	NadD inh 45.2 | NadD conf 60.0
O=C1NC(=O)/C(=C/c2ccc(-c3cccc([N+](=O)[O-])c3)o2)S1	NadD inh 45.5 (no result: core dimer inh, PP1 inh, PP5 inh, CTSL1 counter) | NadD conf inactive
COc1ccc(/C=N/NC(=O)Cc2csc(Nc3cccc(C(F)(F)F)c3)n2)c(OC)c1	NadD inh 33 | NadD conf inactive
CC(C)NC(=O)N(C)C[C@H]1Oc2c(NC(=O)Nc3ccccc3)cccc2C(=O)N([C@H](C)CO)C[C@@H]1C	none (no result: core dimer inh, PP1 inh, PP5 inh, CTSL1 counter)
COc1ccc(C(=O)/C=C/Nc2ccc(S(=O)(=O)Nc3cc(OC)nc(OC)n3)cc2)c(OC)c1	NadD inh 32, Myeloid diff MLP inconclusive | NadD conf inactive
O=C(O)c1ccc(N2CCN(Cc3ccc4c(c3)OCO4)CC2)c([N+](=O)[O-])c1	none
CSc1nsc(/C=C/Nc2cccc(Cl)c2)c1C#N	NadD inh 32, Myeloid diff MLP active | NadD conf inactive
Cc1nn(-c2ccccc2)c2nc(-c3cccs3)cc(C(=O)NN)c12	none
CCCNC(=O)Cn1c(=O)/c(=C\c2ccc(-c3cccc([N+](=O)[O-])c3)o2)s/c1=C\C(=O)C(C)(C)C	core dimer inh 56.7, PP1 inh 15.9, CTSL1 counter 18.1, NadD inh 34.9, Myeloid diff MLP active | NadD conf inactive
O=C(CCNC(=O)c1ccc(Cl)cc1)Nc1cccc(S(=O)(=O)N2CCCCC2)c1	none (no result: core dimer inh, CTSL1 counter)
COc1ccc2c(c1)C(=O)N1[C@H]3c4cc(Br)ccc4OC[C@@H]3[C@H](c3ccccc3)[C@]1(C)C(=O)N2	NadD inh 30.4 | NadD conf inactive
Cc1cc2nc(-c3ccco3)c(Cc3cccc(Cl)c3)n2c(C)c1Br	NadD inh 61 (no result: core dimer inh, PP1 inh, PP5 inh, CTSL1 counter) | NadD conf inactive
NC(CSC1(c2cccc3ccccc23)c2ccccc2-c2ccccc21)C(=O)O (stereo not drawn)	NadD inh 41.6 (no result: core dimer inh, PP1 inh, PP5 inh, CTSL1 counter) | NadD conf 63.9
C/C(=N\Nc1ccc(S(=O)(=O)Nc2ccccc2)cc1[N+](=O)[O-])c1ccc(N2CCOCC2)cc1	NadD inh 42 | NadD conf inactive
Cc1ccc(-n2c(=O)[nH]c3c(C(N)=O)nc(C(C)C)nc32)cc1	none
CCCn1c(SCC(=O)Nc2ccc3c(c2)OCCO3)n[nH]c1=O	none (no result: core dimer inh, PP1 inh, PP5 inh, CTSL1 counter)
Cc1onc(-c2c(Cl)cccc2Cl)c1C(=O)NC(=S)Nc1sc2c(c1C(N)=O)CCC(C)C2 (stereo not drawn)	NadD inh 31 | NadD conf inactive
O=C(NNC(=O)c1ccccc1F)c1ccc(Cl)c(S(=O)(=O)N2CCOCC2)c1	none (no result: core dimer inh, CTSL1 counter)
O=C(CNc1cccc2ccccc12)N/N=C/c1ccccn1	NadD inh 48 | NadD conf inactive
CCOC(=O)c1ccc(N=C2C(=S)N(c3ccc(C(=O)OCC)cc3)C(=N)N2/N=C/c2ccccc2)cc1	NadD inh 39 | NadD conf inactive
COc1cccc(C(=O)N/N=C/c2ccc(OC3CSC3)cc2)c1	none
